Assay results gathered from unrelated publications.
MTNR1B: Melatonin receptor type 1B (MTNR1B, Homo sapiens, UniProt P49286)

With `C=C1CC[C@@H]2[C@](C)(CO)[C@H](O)CC[C@@]2(C)[C@@H]1C/C=C1/C(=O)OC[C@H]1O` the Ki was 5700 nM (UDP-glucuronosyltransferase 2B7 (UGT2B7, Homo sapiens, UniProt P16662); enzyme activity, inhibitor; pH 7.4).
`Cc1cc(Nc2cc3ncccc3c(N[C@@H]3C[C@H]4CC[C@@H](C3)N4CCC#N)n2)n[nH]1` has a Kd of 860 nM (Cyclin-dependent kinase 7 (CDK7, Homo sapiens, UniProt P50613); binding, competition with immobilised ligand).
For `COc1ccc2[nH]cc(CCNC(C)=O)c2c1I`, the EC50 was 229 nM (MTNR1B; cAMP, agonist, TR-FRET).
`CC(=O)c1cc([N+](=O)[O-])c(Sc2cccc(Cl)c2Cl)s1` has an EC50 of over 50000 nM (Cathepsin D (CTSD, Homo sapiens, UniProt P07339); enzyme activity, inhibitor).
For `COc1ccc(Br)c(CNc2cccnc2)c1`, the Ki was 6.92 nM (MTNR1B; cell-free assay).
`O=C(NCCc1cccc2ccccc12)C1CCC1` gave a Ki of about 100 nM (MTNR1B; ligand displacement, radioligand; cell membranes).
`COc1ccc2c(c1)C(=O)C1(CCc3ccccc31)O2` (centres unmarked) has a Ki of 77000 nM (Peptidyl-prolyl cis-trans isomerase NIMA-interacting 1 (PIN1, Homo sapiens, UniProt Q13526); enzyme activity, inhibitor).
For `Cc1cc2nc3c(=O)[nH]c(=O)nc-3n(C[C@H](O)[C@H](O)[C@H](O)COP(=O)(O)OP(=O)(O)OC[C@H]3O[C@@H](n4cnc5c(N)ncnc54)[C@H](O)[C@@H]3O)c2cc1C`, the Kd was 36 nM (Transformer-2 protein homolog beta (Homo sapiens, UniProt P62995); binding; lysate).
`CC1(C)[C@@H](O)CC[C@]2(C)[C@H]3C(=O)C=C4[C@@H]5C[C@@](C)(C(=O)O)CC[C@]5(C)CC[C@@]4(C)[C@]3(C)CC[C@@H]12` has a Kd of 25000 nM (Peroxiredoxin-1 (PRDX1, Homo sapiens, UniProt Q06830); binding, SPR).
`C=CC(=O)Nc1cccc(CN2C(=O)N(c3c(Cl)c(OC)cc(OC)c3Cl)Cc3cnc(NCCCCN(CC)CC)nc32)c1` has a Kd of 160 nM (Mitogen-activated protein kinase 7 (MAPK7, Homo sapiens, UniProt Q13164); binding, competition with immobilised ligand).
With `COc1cc(I)c2[nH]cc(CCNC(C)=O)c2c1` the EC50 was 60.3 nM (MTNR1B; β-arrestin recruitment, agonist).
For `COc1ccc(-c2nsc(NC(=O)[C@@H]3C[C@H]3C)c2C)cc1`, the EC50 was over 16700 nM (Metabotropic glutamate receptor 7 (GRM7, Homo sapiens, UniProt Q14831); calcium signal, agonist).
For `COCC(CNC(C)=O)c1cccc2ccc(OC)cc12` (centres unmarked), the EC50 was 3.09 nM (MTNR1B; β-arrestin recruitment, agonist).
The Kd of `O=C(O)CC[C@@H](O)C(=O)O` is reported as about 67000 nM (Protein phosphatase 3 catalytic subunit alpha (PPP3CA, Homo sapiens, UniProt Q08209); binding, SPR).
